Experimental data published in ChEMBL document CHEMBL1145172, “From the potent and selective mu opioid receptor agonist H-Dmt-d-Arg-Phe-Lys-NH(2) to the potent delta antagonist H-Dmt-Tic-Phe-Lys(Z)-OH” (J Med Chem, 2005).
Where a SMILES comes first, the peptide text is derived from it. [ ]: non-standard residue; d: D form. The star is where a group is joined. Dmt = Cc1cc(O)cc(C)c1C[C@H](N)C(=O)O; Tic = O=C(O)[C@@H]1Cc2ccccc2CN1; Cbz = O=C(OCc1ccccc1)*

Columns and labels:
[1] = Inhibition constant against synaptosomal Mu opioid receptor
Outline: (§1)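 Competitive binding on synaptosomal membranes from several separate preparations, run as independent duplicate assays with five to eight peptide doses each. Ki derived by the Cheng–Prusoff relation. Values reported as mean ± SE with n repetitions.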

[2] = Inhibition constant against synaptosomal Delta Opioid Receptor; outline: as §1
[3] = target: T1, Delta-type opioid receptor (Mus musculus, UniProt P32300); experiment: Agonistic activity against delta opioid receptor of mouse vas deferens assay; type: functional, tissue-based
Outline: (§2)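 Electrically stimulated isolated tissue: guinea pig ileum for μ and mouse vas deferens for δ. Agonist IC50 taken from dose–response curves. Values are mean ± SE from at least five fresh tissue samples.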

Mu-type opioid receptor = Mu-type opioid receptor (Cavia porcellus, UniProt P97266); experiment: Agonist activity against mu opioid receptor of guinea pig ileum; type: functional, tissue-based; outline: as §2
[4] = target: Opioid receptors; mu & delta (Homo sapiens) (UniProt P41143+P35372); experiment: Selectivity for synaptosomal Mu rather than Delta Opioid Receptors; type: protein assay
[5] = target: T1, Delta-type opioid receptor; experiment: Antagonist activity in mouse vas deferens assay; type: functional, tissue-based; conditions: read-out: pA2 (converted)
Outline: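 Electrically stimulated mouse vas deferens, with deltorphin C as the δ agonist. Antagonism expressed as pA2: the negative log of the molar antagonist concentration that doubles the agonist concentration needed to restore the original submaximal response.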

Mu-type opioid receptor, sequence (P97266 whole entry): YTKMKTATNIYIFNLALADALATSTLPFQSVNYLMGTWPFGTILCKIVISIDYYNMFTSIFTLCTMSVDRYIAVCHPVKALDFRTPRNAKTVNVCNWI
T1 sequence (P32300 whole entry): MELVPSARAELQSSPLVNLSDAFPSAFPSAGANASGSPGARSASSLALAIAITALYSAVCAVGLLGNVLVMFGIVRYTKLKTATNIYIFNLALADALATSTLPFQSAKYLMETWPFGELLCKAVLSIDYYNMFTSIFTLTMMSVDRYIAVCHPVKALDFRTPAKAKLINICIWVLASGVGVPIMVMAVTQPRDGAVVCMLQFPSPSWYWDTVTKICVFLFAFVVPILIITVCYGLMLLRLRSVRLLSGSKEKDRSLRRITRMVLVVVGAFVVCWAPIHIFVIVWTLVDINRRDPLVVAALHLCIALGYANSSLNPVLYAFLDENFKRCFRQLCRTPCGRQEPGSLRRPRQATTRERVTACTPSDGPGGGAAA
Opioid receptors; mu & delta (Homo sapiens), sequence (P35372 whole entry, looked up): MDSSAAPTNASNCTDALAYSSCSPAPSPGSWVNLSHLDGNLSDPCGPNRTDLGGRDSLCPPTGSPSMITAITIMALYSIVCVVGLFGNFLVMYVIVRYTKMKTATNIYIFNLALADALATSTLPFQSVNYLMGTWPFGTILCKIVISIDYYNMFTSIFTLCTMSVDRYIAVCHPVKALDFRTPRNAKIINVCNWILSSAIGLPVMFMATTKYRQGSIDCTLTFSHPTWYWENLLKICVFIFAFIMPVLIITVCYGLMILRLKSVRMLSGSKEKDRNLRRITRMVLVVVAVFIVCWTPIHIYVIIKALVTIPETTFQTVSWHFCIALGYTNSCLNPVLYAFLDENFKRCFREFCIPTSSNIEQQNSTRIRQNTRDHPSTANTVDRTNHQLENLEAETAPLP
Opioid receptors; mu & delta (Homo sapiens), sequence (P41143 whole entry, looked up): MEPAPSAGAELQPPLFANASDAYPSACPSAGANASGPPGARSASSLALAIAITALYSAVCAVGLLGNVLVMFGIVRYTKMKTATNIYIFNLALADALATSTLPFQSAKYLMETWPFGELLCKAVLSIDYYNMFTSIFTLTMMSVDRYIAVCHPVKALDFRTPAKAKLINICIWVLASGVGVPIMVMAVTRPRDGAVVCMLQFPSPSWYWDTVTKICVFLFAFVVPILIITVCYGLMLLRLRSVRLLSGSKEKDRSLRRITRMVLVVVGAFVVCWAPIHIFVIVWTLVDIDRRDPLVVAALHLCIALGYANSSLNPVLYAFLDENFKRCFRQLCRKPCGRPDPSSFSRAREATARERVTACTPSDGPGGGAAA

Row | Compound | Ki [1] | Ki [2] | IC50 [3] | IC50 (Mu-type opioid receptor) | Selectivity [4] | Kb [5]
1 | Cc1cc(O)cc(C)c1C[C@H](N)C(=O)N[C@H](CCC/N=C(/N)N[N+](=O)[O-])C(=O)N[C@@H](Cc1ccccc1)C(=O)N[C@@H](CCCCNC(=O)OCc1ccccc1)C(=O)O | 1.45 nM | 47.6 nM | 682 nM | 63 nM | – | –
2 | Cc1cc(O)cc(C)c1C[C@H](N)C(=O)N[C@H](CCCN=C(N)N[N+](=O)[O-])C(=O)N[C@@H](Cc1ccccc1)C(=O)N[C@@H](CCCCNC(=O)OCc1ccccc1)C(N)=O | 0.15 nM | 24.2 nM | 1.69 nM | 0.509 nM | – | –
3 | Cc1cc(O)cc(C)c1C[C@H](N)C(=O)N1Cc2ccccc2C[C@H]1C(=O)N[C@@H](Cc1ccccc1)C(=O)N[C@@H](CCCCNC(=O)OCc1ccccc1)C(N)=O (H-[Dmt][Tic]FK(Cbz)-NH2) | 1.14 nM | 0.23 nM | > 10000 nM | 1890 nM | 5 | 3.8 nM
4 | Cc1cc(O)cc(C)c1C[C@H](N)C(=O)N1Cc2ccccc2C[C@H]1C(=O)N[C@@H](Cc1ccccc1)C(=O)N[C@@H](CCCCNC(=O)OCc1ccccc1)C(=O)O (H-[Dmt][Tic]FK(Cbz)-OH) | – | – | > 10000 nM | > 10000 nM | 145 | 0.00372 nM
